The target of test [1] is T1, Adrenergic receptor alpha-2 (Rattus norvegicus, UniProt P22086+P19328+P22909).
T1 sequence (P22086 whole entry): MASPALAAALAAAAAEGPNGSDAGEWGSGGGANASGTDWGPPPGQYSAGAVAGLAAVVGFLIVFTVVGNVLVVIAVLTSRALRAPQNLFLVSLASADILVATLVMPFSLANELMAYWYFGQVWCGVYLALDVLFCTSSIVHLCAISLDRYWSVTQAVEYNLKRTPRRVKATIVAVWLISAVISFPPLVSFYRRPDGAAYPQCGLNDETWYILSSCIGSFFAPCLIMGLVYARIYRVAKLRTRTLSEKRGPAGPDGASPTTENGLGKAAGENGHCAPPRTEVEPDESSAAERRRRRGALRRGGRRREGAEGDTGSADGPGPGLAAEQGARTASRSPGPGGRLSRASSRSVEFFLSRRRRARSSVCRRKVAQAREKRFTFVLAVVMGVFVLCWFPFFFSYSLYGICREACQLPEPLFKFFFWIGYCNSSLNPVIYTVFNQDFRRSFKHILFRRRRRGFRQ
T1 sequence (P19328 whole entry): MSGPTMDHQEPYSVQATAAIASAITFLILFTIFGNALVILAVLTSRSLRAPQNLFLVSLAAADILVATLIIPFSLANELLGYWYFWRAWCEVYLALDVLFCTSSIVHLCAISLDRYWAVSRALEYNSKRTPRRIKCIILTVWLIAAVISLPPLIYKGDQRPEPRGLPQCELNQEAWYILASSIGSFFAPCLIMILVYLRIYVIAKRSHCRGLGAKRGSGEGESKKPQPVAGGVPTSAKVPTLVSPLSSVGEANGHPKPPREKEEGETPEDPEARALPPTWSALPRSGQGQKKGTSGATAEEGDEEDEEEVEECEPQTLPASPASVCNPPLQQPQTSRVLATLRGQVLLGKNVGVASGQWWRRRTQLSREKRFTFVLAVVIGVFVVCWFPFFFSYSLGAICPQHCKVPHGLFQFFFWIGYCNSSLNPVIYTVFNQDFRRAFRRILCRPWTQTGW
T1 sequence (P22909 whole entry): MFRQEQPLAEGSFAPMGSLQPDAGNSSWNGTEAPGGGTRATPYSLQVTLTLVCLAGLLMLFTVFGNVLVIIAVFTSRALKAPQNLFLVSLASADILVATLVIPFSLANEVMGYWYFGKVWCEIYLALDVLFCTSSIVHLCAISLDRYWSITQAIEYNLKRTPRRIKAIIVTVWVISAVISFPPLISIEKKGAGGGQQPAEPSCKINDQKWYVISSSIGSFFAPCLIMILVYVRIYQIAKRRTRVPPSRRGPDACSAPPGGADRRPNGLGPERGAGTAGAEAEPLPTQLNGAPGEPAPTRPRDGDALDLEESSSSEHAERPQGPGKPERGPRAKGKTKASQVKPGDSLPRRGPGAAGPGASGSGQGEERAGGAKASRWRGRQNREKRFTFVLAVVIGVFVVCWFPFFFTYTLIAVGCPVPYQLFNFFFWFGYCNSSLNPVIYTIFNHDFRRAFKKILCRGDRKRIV
The test can be described thus: In vitro binding affinity against alpha-2 adrenergic receptor in rat. An outline of the steps:
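Rat cortex synaptic membranes (male Wistar rats, 150-250 g; homogenized in HEPES-sucrose, spun at 1000g then 42000g, pellet washed in 3 mM K phosphate pH 7.5 with 30 min 25 °C preincubation). Displacement of [3H]p-aminoclonidine (0.1 nM), 20 min at 25 °C; filtration, scintillation counting. 8-10 concentrations in triplicate; Ki from single-site fit, nonspecific binding as fitted parameter.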

The species named for test [2] is Mus musculus. The test can be described thus: Mouse Acetylcholine-induced Abdominal Irritant Test activity (MAIT). The test is classed as functional. Particulars: Abdomen. The essentials:
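Male CD-1 mice, 18-24 g, fed ad libitum until testing. Compound or vehicle given orally by gavage; at set intervals afterwards, acetylcholine bromide 5.5 mg/kg i.p. Mice observed in bell jars for a single abdominal response; % antinociception per dose taken from responder counts. ED50 with 95% confidence limits by Litchfield-Wilcoxon probit analysis, including a chi-square test for linearity.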

The species entered for test [3] is Mus musculus. The test can be described thus: Mouse Acetylcholine-induced Abdominal Irritant Test activity(MAIT) of the compound. The settings on record: Abdomen.

Some results are limits rather than exact numbers.

What is called Ki is the dissociation constant of the complex between target and ligand, obtained from inhibition or displacement. For orientation: ED50 means the midpoint of the dose-response relation. The low end stands for an effect at a small dose, the high end for a need for a large dose. Turning to `c1ccc2sc(Cc3c[nH]cn3)nc2c1`, the Ki in test [1] is given as 18 nM. In the test filed under Mus musculus [2], the ED50 was greater than 30 mg/kg. The compound `CCc1nc(C(Cc2ccccc2)c2c[nH]cn2)c(CC)s1` (centres undefined) gave a Ki in test [1] of 37 nM. Further, the 50% effective dose (ED50) in the test listed under Mus musculus [2] is greater than 30 mg/kg. Regarding `CCc1nc(C(C)c2c[nH]cn2)c(CC)s1` (centres undefined), the Ki in test [1] is 407 nM. This compound registered an ED50 in the test filed under Mus musculus [2] of 16 mg/kg. The matching figures for `CCc1sc(C(F)(F)F)nc1Cc1c[nH]cn1`: 320 nM and 20.3 mg/kg. The matching figures for `CCCCc1nc(Cc2c[nH]cn2)c(CCCC)s1`: 35 nM and greater than 30 mg/kg. Turning to `CCc1nc(Cc2[nH]cnc2C)c(CC)s1` [ENTRY 68 A], the Ki in test [1] was found to be 53 nM.

The compound `c1nc(Cc2nc3c(s2)CCC3)c[nH]1` returned a Ki in test [1] of 28 nM. In the test listed under Mus musculus [2], this compound registered an ED50 greater than 30 mg/kg. The corresponding values for `CCc1nc(Cc2c[nH]cn2)c(C)s1` are 57 nM and greater than 30 mg/kg. As to `CCc1nc(Cc2c[nH]cn2)sc1C`, the Ki in test [1] is listed as 18 nM. For the same compound, the ED50 in the test listed under Mus musculus [2] was greater than 30 mg/kg. The corresponding values for `CCc1sc(C)nc1Cc1c[nH]cn1` are 10 nM and 2.3 mg/kg. The corresponding values for `CCc1nc(Cc2ncc[nH]2)c(CC)s1` are greater than 1000 nM and greater than 30 mg/kg. The matching figures for `CCc1nc(CC)c(Cc2c[nH]cn2)s1`: 23 nM and greater than 30 mg/kg.

`CCc1nc(Cc2c[nH]cn2)c(C(C)C)s1` displayed a Ki in test [1] of 235 nM. Also, it took a dose of 25.3 mg/kg to reach the 50% effect level in the test filed under Mus musculus [2] (ED50). The corresponding values for `c1nc(Cc2nc3c(s2)CCCC3)c[nH]1` are 110 nM and greater than 30 mg/kg.

Regarding `CCc1nc(Cc2c[nH]cn2)c(CC)s1`, the Ki in test [1] was 17 nM. This compound also showed an ED50 in the test listed under Mus musculus [2] of 1.8 mg/kg. The matching figures for `CCc1csc(Cc2c[nH]cn2)n1`: 36 nM and greater than 30 mg/kg. The corresponding values for `Cc1nc(Cc2c[nH]cn2)c(C)s1` are 38 nM and greater than 30 mg/kg. Take `CCc1nc(Cc2c[nH]cn2)sc1CC`: in test [1], the Ki is 86 nM. The same compound displayed an ED50 in the test filed under Mus musculus [2] greater than 30 mg/kg. For `CCc1nc(Cc2c[nH]cn2)c(CC)o1`, the Ki in test [1] was 58 nM. In the test listed under Mus musculus [2], this compound showed an ED50 of 2.8 mg/kg. The matching figures for `Cc1nc(C)c(Cc2c[nH]cn2)s1`: 8 nM and 1 mg/kg. Regarding `CCc1nc(Cc2nc[nH]n2)c(CC)s1`, the inhibition constant (Ki) in test [1] is reported as greater than 1000 nM. In the test listed under Mus musculus [2], this compound registered an ED50 greater than 30 mg/kg.

In turn, `CCc1sc(C(C)C)nc1Cc1c[nH]cn1` showed a Ki in test [1] of 28 nM. Also, the 50% effect level in the test listed under Mus musculus [2] (ED50) was put at a dose of 7.5 mg/kg.

`Cc1nc(C)c(C(C)c2c[nH]cn2)s1` (centres undefined) registered a Ki in test [1] of 60 nM. The compound further came in with an ED50 in the test filed under Mus musculus [2] greater than 30 mg/kg. Compound `Cc1cccc(C(C)c2c[nH]cn2)c1C` (single isomer, unassigned) [DEXMEDETOMIDINE] gave an inhibition constant (Ki) in test [1] of 0.015 nM. In the test listed under Mus musculus [3], this compound returned an ED50 of 0.09 mg/kg. For the compound `CCc1nc(CC)c(C(C)c2c[nH]cn2)s1` (centres undefined), the Ki in test [1] is recorded as 97 nM. In the test listed under Mus musculus [2], this compound registered an ED50 greater than 30 mg/kg. The corresponding values for `CCc1sc(-c2ccccc2)nc1Cc1c[nH]cn1` are 13 nM and 15 mg/kg. With `CCc1cnc(Cc2c[nH]cn2)s1`, the Ki in test [1] came out at 381 nM. For the same compound, the ED50 in the test filed under Mus musculus [2] is greater than 30 mg/kg.

As to `CCc1nc(Cc2cn[nH]n2)c(CC)s1`, in test [1], the Ki was greater than 1000 nM. The compound further yielded an ED50 in the test filed under Mus musculus [2] greater than 30 mg/kg.

Compound `CC(C)c1nc(Cc2c[nH]cn2)c(C(C)C)s1` displayed a Ki in test [1] of 285 nM. In the test filed under Mus musculus [2], this compound came in with an ED50 of 23.8 mg/kg.

In the case of `CCc1sc(Cc2c[nH]cn2)nc1C`, the Ki in test [1] is on record as 18 nM. In the test listed under Mus musculus [2], this compound gave an ED50 of 2.8 mg/kg. The matching figures for `Cc1nc(Cc2c[nH]cn2)c(C)o1`: greater than 1000 nM and greater than 30 mg/kg.

Consider `Cc1nc(Cc2c[nH]cn2)sc1C`, for which, in test [1], the inhibitory constant (Ki) came to 11 nM. The compound also returned an ED50 in the test filed under Mus musculus [2] of 1.7 mg/kg.

Compound `CC(C)c1nc(Cc2c[nH]cn2)c(C(C)C)o1` yielded a Ki in test [1] of 714 nM. Further, the ED50 in the test filed under Mus musculus [2] is 6.9 mg/kg. The corresponding values for `CCCc1nc(Cc2c[nH]cn2)c(CCC)s1` are 97 nM and 30 mg/kg.

In test [1], `Cc1nc(C)c(C(c2ccccc2)c2c[nH]cn2)s1` (centres undefined) gave a Ki of 269 nM. For the same compound, in the test listed under Mus musculus [2], the ED50 is greater than 30 mg/kg.

These data come from ChEMBL document CHEMBL1132495, “Alpha(2) adrenoceptor agonists as potential analgesic agents. 1. (Imidazolylmethyl)oxazoles and -thiazoles” (J Med Chem, 1999).
